Compound activity from PubChem BioAssay.
A selection: hits, their analogues and other compounds. The true share with any hit is near 0.55%.
TRPML3 agonist: human mucolipin-3 channel agonism. Q8TDD5. HEK293 TRPML3-YFP, Fluo-8 calcium fluorescence; 100% = the carbachol control signal. activation, % at 3 µM. 220,000 compounds, 0.29% hits;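 active means activation above its plate's cutoff, the mean activation of the plate's test wells plus 3 SD, cut at about 12% in these data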
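Material: TRPML3-YFP stable HEK293 cells | Dosing: One concentration, 3 µM nominal, 0.3% DMSO | Timing: 125 s total fluorescence read per well | Technique: Fluo-8 calcium dye fluorescence, ex 470-495, em 515-575 nm | Measure: Percent activation from peak-to-basal fluorescence ratio, scaled between DMSO and carbachol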
V1R ag counter: counter-screen for oxytocin receptor agonists: human V1a receptor agonists; P37288; CHO-V1R cells, Fluo-8 calcium fluorescence, agonist mode; 0% DMSO, 100% 3 nM vasopressin; activation, % at 3 µM; 320,000 compounds, 0.25% hits;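 active means activation above the mean activation of all tested compounds plus 3 SD, per screening run, cut at about 20% in these data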;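 further: signal is peak over basal fluorescence ratio across a 100 second FLIPR read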
OXTR potentiate: human OXTR potentiation; CHO-OTR cells, Fluo-8 calcium fluorescence, potentiator mode; 0% = oxytocin EC15, 100% = EC100; P30559; 320,000 compounds, 0.061% hits; activation, % at 3 µM;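 active means activation above that plate's cutoff, the mean activation of tested compounds plus 3 SD, cut at about 6.6% in these data, passing the limit was not always enough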
Target sequence (P30559 whole entry, looked up): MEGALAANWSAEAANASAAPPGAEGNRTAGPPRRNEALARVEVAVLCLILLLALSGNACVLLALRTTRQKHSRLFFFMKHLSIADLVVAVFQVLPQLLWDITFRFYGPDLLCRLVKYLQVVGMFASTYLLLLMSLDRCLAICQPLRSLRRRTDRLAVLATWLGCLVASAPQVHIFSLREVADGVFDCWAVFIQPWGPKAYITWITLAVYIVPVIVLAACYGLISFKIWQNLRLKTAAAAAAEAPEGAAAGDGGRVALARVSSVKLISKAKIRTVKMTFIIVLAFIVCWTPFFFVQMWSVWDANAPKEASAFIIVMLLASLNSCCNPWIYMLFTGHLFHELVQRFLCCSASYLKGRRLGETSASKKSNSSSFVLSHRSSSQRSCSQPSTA
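Measured by – Fluo-8 calcium dye fluorescence · Test system – human OTR in CHO cells · Dosing – one concentration, 3.0 µM compound · Controls – EC15 oxytocin alone as 0%, 75 nM oxytocin as 100% · Evaluation – normalized max/min fluorescence ratio, % activation · Timing – 6 min pre-incubation, 100 s read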
TRPN1 ag: agonists of zebrafish TRPN1 channel | HEK293 zebrafish TRPN1-YFP, Fluo-8 calcium fluorescence; 100% = response to 87 µM carbachol | activation, % at 3 µM | 220,000 compounds, 0.18% hits | AID 1424;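 active means activation above its plate's cutoff, the mean activation of test wells on that plate plus 3 SD, cut at about 19% in these data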
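Material: zebrafish TRPN1-YFP in HEK293 cells. Doses: one dose of 3 µM, 0.3% DMSO. Incubation: dye 1 h 37 °C plus 30 min RT. Measured by: intracellular calcium fluorescence with Fluo-8.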
OXTR ag: activates the human oxytocin receptor; P30559; CHO-OTR cells, Fluo-8 calcium fluorescence; normalized: DMSO 0%, oxytocin 100%; activation, % at 3 µM; 320,000 compounds, 0.32% hits;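 active means activation above the mean of all tested compounds plus 3 SD, cutoff set per screening run, cut at about 20% in these data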;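 further: peak over basal fluorescence ratio from a 100 s FLIPR kinetic read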
OXTR agonist cf: human OXTR agonism, confirmation; shares compounds with OXTR ag; CHO-OTR cells, Fluo-8 calcium fluorescence, agonist; activation, % at 3 µM; 390 compounds, 20% hits; AID 434963;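 active means mean activation above about 20% derived from the earlier single-dose screen, limit read from the data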;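 further: peak over minimum fluorescence ratio per well during a 100 second FLIPR read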
V1R ag counter 3x: V1R agonism in triplicate, counter-screen for OXTR agonists. activation, % at 3 µM. 390 compounds, 10% hits. shares compounds with OXTR ag. CHO-V1R cells, Fluo-8 calcium fluorescence, agonist;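 active means mean activation over triplicate exceeds the hit threshold set in the earlier primary screen, cut at about 20% in these data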;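 further: peak over basal fluorescence ratio within a 100 second read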
OXTR pot confirm: confirmation of human oxytocin receptor potentiators. shares compounds with OXTR potentiate. 180 tested, under 10 active. activation, % at 3 µM. CHO-OTR cells, Fluo-8 calcium fluorescence, potentiation; scaled from low-dose to maximal oxytocin. AID 434985;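 active means mean percent activation over triplicates above a cutoff set from solvent-only control plates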;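 further: compounds tested in the presence of an EC15 dose of oxytocin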
V1R ag confirm: confirmation of human vasopressin V1a receptor agonists | shares compounds with V1R ag counter | 180 compounds, 20% hits | activation, % at 3 µM | CHO-V1R cells, Fluo-8 calcium fluorescence, agonist;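 active means average activation exceeds primary screen hit cutoff, cut at about 21% in these data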;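 further: peak over basal fluorescence ratio during a 100 s FLIPR read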
OXTR ag counter: counter-screen for V1a receptor agonists: oxytocin receptor agonists; CHO-OTR cells, Fluo-8 calcium fluorescence, agonist; AID 434969; shares compounds with V1R ag counter; activation, % at 3 µM; 180 compounds, 10% hits;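 active means mean activation over three repeats above the cutoff from the earlier oxytocin receptor agonist screen, cut at about 20% in these data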;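 further: peak over minimum fluorescence ratio within a 100 second FLIPR read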
Each line names hits and unclear results; the compound was inactive in the other large screens (follow-up assays come after a bar, where shown).

COc1ccc(C(c2c(O)c3ccccc3oc2=O)c2c(C)n(C)n(-c3ccccc3)c2=O)cc1 (stereo not given)	OXTR potentiate 12.3 | OXTR pot confirm inactive
Oc1ccc(C2NCc3ccccc3-n3cccc32)cc1Cl (stereo not given)	OXTR ag 27.9 | OXTR agonist cf inactive | V1R ag counter 3x inactive
CC1(C)OC(c2ccccc2)=C/C(=C/C=C2C(=O)NC(=O)NC2=O)O1	TRPML3 agonist 24.2, V1R ag counter 21.9, TRPN1 ag 46.2 | V1R ag confirm 37.3 | OXTR ag counter 25.5
Cn1c(O)c(C2=NNC(c3ccc(Cl)cc3)C2)c(=O)n(C)c1=O (stereo not given)	none
CCOc1cc2c(cc1OCC)-n1cccc1C(c1ccc(F)c(OC)c1)NC2 (stereo not given)	OXTR ag 22.3 (no result: TRPML3 agonist, TRPN1 ag) | OXTR agonist cf inactive | V1R ag counter 3x inactive
CN1CCN(c2ccc([N+](=O)[O-])c3no[n+]([O-])c23)CC1	V1R ag counter 27.5 | V1R ag confirm inactive | OXTR ag counter inactive
CN(C)c1ccc(/C=C/[N+](=O)[O-])cc1	V1R ag counter 29.4 | V1R ag confirm 37.9 | OXTR ag counter 24.1
O=C(Nc1cccnc1)c1c(O)c2c(n(Cc3ccccc3)c1=O)CCCC2	none
CCOc1cc2c(cc1OCC)-n1cccc1C(c1c(O)cccc1OC)NC2 (stereo not given)	none (no result: TRPML3 agonist, TRPN1 ag)
CN1CCN(c2ccc(S(C)(=O)=O)cc2[N+](=O)[O-])CC1	none
O=C(COc1ccc(Br)cc1)N1CCN(Cc2c[nH]c3ccccc23)CC1	none
COc1ccc(-n2c(/C=C/c3ccc(O)c(O)c3)nc3ccccc3c2=O)cc1	none (no result: TRPML3 agonist, TRPN1 ag)
O=C(COc1ccc2ccccc2c1)N1CCN(Cc2c[nH]c3ccccc23)CC1	OXTR ag 24.0 | OXTR agonist cf inactive | V1R ag counter 3x inactive
O=C(COc1ccccc1F)N1CCN(CCN2C(=O)c3cccc4cccc(c34)C2=O)CC1	none
